From PubChem BioAssay
This is a sample that favours compounds with a hit; in the whole collection about 3.9% have one here.
core dimer inh = inhibitors of HCV core protein dimerization, primary screen, biochemical, TR-FRET, high-throughput; TR-FRET GST/Flag-core106 dimerization, 1536-well; AID 1899, 2009; inhibition, % at 5 µM; 300,000 compounds, 0.33% hits;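 active = inhibition above the mean of all tested compounds plus 3 SD, set per screening campaign, cut at about 45% in these data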
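System: GST/Flag-tagged HCV core106 proteins. Incubation: compound-protein-antibody incubation 4 h at 22.5 °C. Technique: HTRF with 340 nm excitation, 617/671 nm emission. Medium: KF-containing HEPES buffer, pH 7.45, DTT, CHAPS, BSA. Read-out: inhibition (%) from 671 over 617 nm ratio. Also added: Eu(K)-anti-GST 90 ng/mL plus XL665-anti-Flag 1 µg/mL.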
HSF-1 act = HSF-1 activators, primary screen, NIH3T3-HGL cells, MG132 stress, luminescence, single point | NIH3T3-HGL HSF-1 luciferase reporter, 8 h; 100% = twice DMSO control signal | 300,000 compounds, 1.7% hits | activation, % at 9 µM;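 active = mean replicate activation of at least 50% with a set share of replicates each reaching 50%; inconclusive = only one of those two conditions met; inactive = mean below 50% and too few replicates reaching it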;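 also: 0% = median of the neutral control wells and 100% = twice that signal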
HSF1 inhib = HSF1 inhibitors in luciferase reporter cells, primary screen, cell-based, NIH3T3, luminescence; NIH3T3-HGL HSE-luciferase, MG132-induced, luminescence 8 h; stronger effect = lower value; activity change, negative = inhibition, % at 7.5 µM (by protocol); 300,000 compounds, 0.77% hits;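 active = more than half of replicate wells show activity change below -50%, luminescence cut by over half; inconclusive = some wells, but at most half, below -50%; inactive = no replicate well below -50%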;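 also: luciferase reports HSF-1 transcriptional activity via heat shock element; 0% = median of DMSO wells and -100% = zero luminescence signal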
HCV NS3 hel inh = inhibitors of HCV NS3 helicase, primary screen, biochemical, Cy5 molecular beacon fluorescence; inhibition, % at 10.9 µM; NS3 helicase DNA unwinding; 290,000 compounds, 0.56% hits; AID 1800, 2009;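 active = inhibition above the mean of all tested compounds plus 3 SD, set per campaign, cut at about 35% in these data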;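 also: 0% = DMSO wells and 100% = thioflavine S control wells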
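test system = hepatitis C virus NS3 helicase domain fragment enzyme | reagent = annealed dual-labelled DNA beacon duplex, ATP-started | times = 1 h at 25 °C | detection = Cy5 fluorescence, 0 and 60 min reads | read-out basis = percent inhibition from t60/t0 fluorescence ratio | control set = DMSO and thioflavine S | replication = one well per compound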
HSP90 inh = HSP90 inhibitors, primary screen, cell lysate, luminescence; inhibition, % at 5.6 µM; Heat shock protein HSP 90 (rabbit reticulocyte lysate; luciferase refolding); Rabbit reticulocyte lysate, luciferase refolding luminescence, 3 h; 290,000 compounds, 0.91% hits;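 active = inhibition above the screen-wide mean plus 3 SD, computed separately per campaign, cut at about 16% in these data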;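 also: 0% = DMSO wells and 100% = 60 µM geldanamycin wells; inhibitors lower the luminescence because luciferase stays unfolded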
FID counter = compounds displacing fluorescent DNA intercalator, primary screen, artefact control for HCV NS3 helicase inhibitor project, biochemical, FID fluorescence; inhibition, % at 7.9 µM; DNA fluorescent intercalator displacement; 290,000 compounds, 0.17% hits; in the data active = inhibition above about 37%;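 also: 0% = vehicle and 100% = reference compound; higher means more ethidium bromide displaced from hairpin DNA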
Active calls of the source: *; ? = inconclusive; . = not tested or not shown.

SMILES	core dimer inh	HSF-1 act	HSF1 inhib	HCV NS3 hel inh	HSP90 inh	FID counter
COC(=O)c1ccc(COc2ccc(/C=N/Nc3cccc(C(=O)O)c3)cc2)cc1	3.7	8.7	6.5	0.3	22.7*	-29.7
CC(C)(C)c1ccc(O)c(/C=N\O)c1	8.0	13.8	4.2	7.7	7.4	-5.7
Cc1ccc(C=Nc2ccccc2C(N)=O)s1	-14.2	63.4*	32.1	11.4	0.8	-6.2
CN(CC(=O)Nc1cccc(F)c1)C(=O)c1cccc(-n2cccc2)c1	63.6*	8.3	-4.9	.	.	.
O=C(O)/C(=C\c1cccc(F)c1)c1ccc(S(=O)(=O)N2CCCCC2)s1	15.0	12.3	-2.0	28.2	1.9	-25.9
CC(C)N(CCc1ccncc1)C(=S)Nc1ccc(F)c(Cl)c1	-3.0	9.7	-0.9	-4.0	-1.9	-1.7
COc1ccc(CNC(=O)CN(C)S(=O)(=O)c2ccc3c(c2)c(=O)n(C)c(=O)n3C)cc1	-12.2	-18.4	8.8	6.2	4.3	-20.5
Cc1ccc(NC(=O)c2cccc(N3C(=O)CCC3=O)c2)nc1	-5.0	9.6	4.3	-0.1	-2.4	-0.8
O=c1c(Cl)c(Cl)cnn1Cc1nnc(-c2ccccc2Br)o1	.	-72.5	?	5.9	-0.2	-13.3
CCN(CC)CCn1c2ccccc2c2cnc(N)c(C#N)c21	-2.8	-29.4	-21.9	17.6	2.0	49.9*
O=C(NCc1ccc2c(c1)OCO2)c1cc2ncc(Br)cn2n1	67.2*	.	.	2.9	-0.8	-5.1
O=C(CN(Cc1ccc(Br)cc1)S(=O)(=O)c1ccccc1)NCC1CCCO1 (stereo unspecified)	-7.2	-19.0	-3.2	0.3	-3.7	-35.8
O=C(NCCN1CCOCC1)c1cc2ccccc2o1	-4.1	61.3*	24.9	5.1	-0.7	-1.0
COc1ccc(C2CC(c3ccc(C)o3)=NN2C(C)=O)cc1 (stereo unspecified)	4.4	25.6	16.2	-2.0	4.5	-16.5
Cc1ccc2nc(SCC(=O)NCc3ccc(F)cc3)[nH]c2c1	-16.0	64.7*	19.9	12.1	2.7	-12.3
N#CCC(=O)N/N=C/c1ccc(Sc2nc3ccccc3s2)o1	34.8	17.0	1.4	15.6	-7.4	-11.3
Cc1cnc(NC(=O)CSc2nnc(-c3ccccc3)o2)s1	4.2	61.2*	46.4	6.0	14.0	-10.4
Cc1ccc(-c2nc(-c3ccncc3)no2)cc1	.	44.2	10.7	-18.3	9.3	-21.5
Fc1ccc(C2NC(=S)NC3=C2N2CCC3CC2)cc1 (stereo unspecified)	-2.7	53.5*	13.2	-3.0	-1.9	-5.1
O=C(CCNC(=O)c1ccc(Cl)cc1)Nc1ccccc1N1CCCCC1	-1.8	6.4	11.1	.	.	.
N#Cc1ccsc1NC(=O)CSc1nnc(-c2ccccc2)o1	10.3	55.8*	52.4	8.2	-0.1	0.2
CCOC(=O)N/N=C\c1ccc(C)s1	0.9	-81.0	-78.8*	-0.6	-0.2	-0.2
Cc1csc2ncnc(NC3CCN(Cc4ccccc4)CC3)c12	-5.3	11.3	0.9	0.2	0.3	4.9
CCOC(=O)c1[nH]c2c(c1C)C(=O)CC(c1ccco1)C2 (stereo unspecified)	43.7	-25.5	-19.3	12.9	0.0	-2.7
CCC1Oc2ccc(C)cc2N(Cc2cccc(C)c2)C1=O (stereo unspecified)	3.8	53.6*	8.3	6.0	3.0	-7.6
SMILES	core dimer inh	HSF-1 act	HSF1 inhib	HCV NS3 hel inh	HSP90 inh	FID counter
Cc1nn(-c2cccc(Cl)c2)c2c1C(c1ccncc1)C(C#N)=C(N)O2 (stereo unspecified)	-0.4	82.1*	67.0	2.5	3.8	-11.5
COc1ccc(C(=O)Cn2c(C(=O)/C=C/c3ccccc3)nc3ccccc32)cc1	20.4	340.8*	224.9	-0.1	3.4	-5.2
COC(=O)CCCC(=O)N1CCCC(CCC(=O)NCc2ccc(F)c(F)c2)C1 (stereo unspecified)	-3.6	9.6	1.9	12.4	-2.1	-19.6
COc1ccc(NC(=O)c2cn(-c3ccccc3)nc2-c2cc3ccccc3o2)cc1	6.7	-2.8	-3.0	-0.8	3.6	-10.8
COc1ccc(C(=O)Nc2nc3ccccc3s2)cc1OC	-0.1	71.4*	35.7	-26.9	-5.1	-9.2
Cc1cc(C)n(-c2ccc(C(=O)O)cc2)n1	-2.7	22.8	1.5	-0.1	-0.4	-1.1
Cc1ccc(CSc2nc3ccncc3n2CC(=O)Nc2cc(C)cc(C)c2)cc1	-28.3	-10.5	-9.4	-46.5	3.0	1.9
Fc1ccccc1N1CCN(Cc2cc(-c3ccccc3)on2)CC1	1.4	-80.0	-75.3*	-12.5	1.5	-23.7
Nc1nc2ccccc2cc1-c1cccs1	4.6	53.2*	9.9	-9.0	-2.4	0.9
COC(=O)c1ccc(OC(=O)CCN2C(=O)C3CCCCC3C2=O)cc1 (stereo unspecified)	-10.4	60.9*	25.3	8.6	2.3	-11.4
CC(C)c1ccc(NC(=O)c2cccc(Br)c2)cc1	-2.0	77.9*	38.3	-1.4	1.6	-7.7
COc1ccc(C(=O)c2cc([N+](=O)[O-])ccc2N2CCN(C)CC2)cc1	1.1	-16.3	-4.1	-21.0	3.7	39.9*
O=S(=O)(Nc1nc2ccccc2nc1Cl)c1ccc(Br)cc1	19.1	-64.5	-54.4*	-4.1	0.3	-31.0
O=C(N/N=C1\CCCc2ccccc21)c1ccccc1Cl	-4.2	15.1	3.1	0.0	6.2	-2.1
CN(C)S(=O)(=O)c1ccc(C(=O)OCC(=O)Nc2ccccc2OC(F)F)cc1	-1.0	-0.9	-6.6	-2.2	-2.0	-10.5
O=C(CN(C(=O)c1ccccc1Cl)N1C(=O)C2C3C=CC(C3)C2C1=O)c1cccs1 (stereo unspecified)	4.3	-10.4	-2.6	0.0	4.7	-4.7
COc1c(C)cccc1C(=O)Nc1ccc(N2CCOCC2)c(Cl)c1	-7.3	60.3*	25.0	-8.6	3.9	-25.8
COc1ccc(-c2cc3ccc(OCC(C)=O)cc3oc2=O)cc1	-1.1	61.6*	28.1	3.9	8.6	-30.4
Brc1cc(Br)c2ncnc(N3CCCCC3)c2c1	60.7*	-0.8	-5.5	2.0	-0.6	-12.1
CCOC(=O)c1c(C)[nH]c(C)c1C(=O)COc1ncnc2cc([N+](=O)[O-])ccc12	3.1	66.1*	16.6	-1.9	1.9	-11.7
Cc1nnc(SCC(=O)Nc2ccc(O)cc2)c2ccccc12	3.4	14.3	8.0	-4.0	-2.8	-4.5
